Data reported in ChEMBL document CHEMBL1126317, “2-(aminoalkyl)-5-nitropyrazolo[3,4,5-kl]acridines, a new class of anticancer agents” (1992).

Key:
[1] = system: Mus musculus; assay: In vivo antitumor activity of the compound(ip, 100 mg/kg for 5 days) against CD2F1 mice implanted intraperitoneally with P388 leukemia cells.; format: functional; settings: route intraperitoneal
[2] = system: L1210; assay: In vitro antitumor activity against L1210 leukemia cell line.; format: functional; settings: Mus musculus, read-out: ID50 (the source's name)
[3] = system: Mus musculus; assay: In vivo antitumor activity of the compound(ip, 12.5 mg/kg for 5 days) against CD2F1 mice implanted intraperitoneally with P388 leukemia cells.; format: functional; settings: route intraperitoneal
[4] = system: Mus musculus; assay: In vivo antitumor activity of the compound(ip, 3.12 mg/kg for 5 days) against CD2F1 mice implanted intraperitoneally with P388 leukemia cells.; format: functional; settings: route intraperitoneal
[5] = system: Mus musculus; assay: In vivo antitumor activity of the compound(ip, 3.12 mg/kg for 5 days) against CD2F1 mice implanted intraperitoneally with P388 leukemia cells; Day 30 survivors=2/6; format: functional; settings: route intraperitoneal
[6] = system: Mus musculus; assay: In vivo antitumor activity of the compound(ip, 12.5 mg/kg for 5 days) against CD2F1 mice implanted intraperitoneally with P388 leukemia cells; Day 30 survivors=1/6; format: functional; settings: route intraperitoneal
[7] = system: Mus musculus; assay: In vivo antitumor activity of the compound(ip, 25 mg/kg for 5 days) against CD2F1 mice implanted intraperitoneally with P388 leukemia cells.; format: functional; settings: route intraperitoneal
[8] = system: Mus musculus; assay: In vivo antitumor activity of the compound(ip, 25 mg/kg for 5 days) against CD2F1 mice implanted intraperitoneally with P388 leukemia cells; Day 30 survivors=1/6; format: functional; settings: route intraperitoneal
[9] = system: Mus musculus; assay: In vivo antitumor activity of the compound(ip, 200 mg/kg for 5 days) against CD2F1 mice implanted intraperitoneally with P388 leukemia cells.; format: functional; settings: route intraperitoneal
[10] = system: Mus musculus; assay: In vivo antitumor activity of the compound(ip, 50 mg/kg for 5 days) against CD2F1 mice implanted intraperitoneally with P388 leukemia cells.; format: functional; settings: route intraperitoneal
[11] = system: Mus musculus; assay: In vivo antitumor activity of the compound(ip, 25 mg/kg for 5 days) against CD2F1 mice implanted intraperitoneally with P388 leukemia cells.; settings: route intraperitoneal
[12] = system: Mus musculus; assay: In vivo antitumor activity of the compound(ip, 25 mg/kg for 5 days) against CD2F1 mice implanted intraperitoneally with P388 leukemia cells; Day 30 survivors=1/6; settings: route intraperitoneal
[13] = system: Mus musculus; assay: In vivo antitumor activity of the compound(ip, 6.25 mg/kg for 5 days) against CD2F1 mice implanted intraperitoneally with P388 leukemia cells; Day 30 survivors=1/6; format: functional; settings: route intraperitoneal
[14] = system: Mus musculus; assay: In vivo antitumor activity of the compound(ip, 6.25 mg/kg for 5 days) against CD2F1 mice implanted intraperitoneally with P388 leukemia cells.; format: functional; settings: route intraperitoneal
[15] = system: HCT-8; assay: In vitro antitumor activity against HCT-8 colon cancer cell line.; format: functional; settings: Homo sapiens, read-out: ID50 (the source's name)
[16] = Ratio of the ID50's showing antitumor activity against HCT-8 and L1210 leukemia cell lines.; format: functional
How it was run: (§1)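 Ratio taken as ID50 in HCT-8 cells divided by ID50 in L1210 cells, both ID50s expressed as molar concentrations.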

[17] = system: Mus musculus; assay: In vivo antitumor activity of the compound(ip, 25 mg/kg for 5 days) against CD2F1 mice implanted intraperitoneally with P388 leukemia cells; Day 30 survivors=2/6; format: functional; settings: route intraperitoneal
[18] = Ratio of the ID50's showing antitumor activity against HCT-8 and L1210 leukemia cell lines; format: functional; how it was run: as §1

Row | SMILES | IC50 [2] | T/C [7] | further results
1 | CCN(CC)CCN1Nc2c3cc(C)ccc3nc3c([N+](=O)[O-])ccc1c23.CS(=O)(=O)O | 860 nM | – | T/C [1]: 136%
2 | CCN(CC)CCN1Nc2c3ccc(OCc4ccccc4)cc3nc3c([N+](=O)[O-])ccc1c23.CS(=O)(=O)O | 180 nM | – | T/C [3]: 87%
3 | CCOc1ccc2c(c1)-c1nn(CCCN(C)C)c3ccc([N+](=O)[O-])c(c13)N2.CS(=O)(=O)O | 220 nM | – | T/C [3]: 236%
4 | CN(C)CCN1Nc2c3cc(OC(=O)C(C)(C)C)ccc3nc3c([N+](=O)[O-])ccc1c23.CS(=O)(=O)O | 2.9 nM | – | T/C [4]: 236%; Activity [5]: 2
5 | CN(C)CCCN1Nc2c3ccccc3nc3c([N+](=O)[O-])ccc1c23.CS(=O)(=O)O | 190 nM | – | Activity [6]: 1; T/C [3]: 214%
6 | CCN(CC)CCCN1Nc2c3cc(OC)ccc3nc3c([N+](=O)[O-])ccc1c23.CS(=O)(=O)O | 1300 nM | 210% | –
7 | CC(=O)Oc1ccc2nc3c([N+](=O)[O-])ccc4c3c(c2c1)NN4CCCN(C)C.CS(=O)(=O)O | 1.9 nM | – | T/C [4]: 252%; Activity [5]: 2
8 | COc1ccc2c(c1)-c1nn(CCN3CCCC3)c3ccc([N+](=O)[O-])c(c13)N2.CS(=O)(=O)O | 160 nM | 211% | –
9 | Cl.O=[N+]([O-])c1ccc2c3c(c4ccccc4nc13)NN2CCNCCO | 220 nM | 235% | –
10 | CCN(CC)CCN1Nc2c3ccc(O)cc3nc3c([N+](=O)[O-])ccc1c23.CS(=O)(=O)O | 83 nM | 130% | –
11 | CN(C)CCN1Nc2c3cc(N(C)C)ccc3nc3c([N+](=O)[O-])ccc1c23.CS(=O)(=O)O | 600 nM | 189% | –
12 | CCN(CC)CCN1Nc2c3cc(N(C)C)ccc3nc3c([N+](=O)[O-])ccc1c23.CS(=O)(=O)O | 900 nM | 178% | Activity [8]: 1
13 | CCOc1ccc2c(c1)-c1nn(CCN(C)C)c3ccc([N+](=O)[O-])c(c13)N2.CS(=O)(=O)O | – | – | Activity [6]: 1
14 | CCN(CC)CCN1Nc2c3c(O)cccc3nc3c([N+](=O)[O-])ccc1c23.CS(=O)(=O)O | 600 nM | – | T/C [9]: 117%
15 | CCN(CC)CCN1Nc2c3cc4c(cc3nc3c([N+](=O)[O-])ccc1c23)OCO4.CS(=O)(=O)O | 160 nM | – | T/C [10]: 173%
16 | C=CCOc1ccc2nc3c([N+](=O)[O-])ccc4c3c(c2c1)NN4CCN(CC)CC.CS(=O)(=O)O | 580 nM | – | T/C [11]: 258%; Activity [12]: 1
17 | COc1ccc2c(c1Cl)-c1nn(CCCN(C)C)c3ccc([N+](=O)[O-])c(c13)N2.CS(=O)(=O)O | 100 nM | – | Activity [13]: 1; T/C [14]: 221%
18 | CCN(CC)CCN1Nc2c3cc(OC)c(Cl)cc3nc3c([N+](=O)[O-])ccc1c23.CS(=O)(=O)O | 270 nM | 112% | –
19 | CCN(CC)CCN1Nc2c3cc(OC)c(OC)cc3nc3c([N+](=O)[O-])ccc1c23.CS(=O)(=O)O | 1100 nM | – | T/C [1]: 126%
20 | CCCC(=O)Oc1ccc2c(c1)-c1nn(CCN(CC)CC)c3ccc([N+](=O)[O-])c(c13)N2.CS(=O)(=O)O | 4.3 nM | – | Activity [13]: 1
21 | CCN(CC)CCN1Nc2c3cc(OC)cc(OC)c3nc3c([N+](=O)[O-])ccc1c23.CS(=O)(=O)O | 760 nM | – | T/C [10]: 88%
22 | CCN(CC)CCN1Nc2c3cc(SC)ccc3nc3c([N+](=O)[O-])ccc1c23.CS(=O)(=O)O | 1100 nM | – | IC50 [15]: 350 nM; T/C [10]: 114%; Ratio [16]: 0.32
23 | COc1ccc2c(c1)-c1nn(CCCN(C)C)c3ccc([N+](=O)[O-])c(c13)N2.CS(=O)(=O)O | – | – | Activity [17]: 2; Ratio [16]: 0.33
24 | CCN(CC)CCN1Nc2c3cc(OC)ccc3nc3c([N+](=O)[O-])ccc1c23.CS(=O)(=O)O | 470 nM | 242% | IC50 [15]: 120 nM; Ratio [18]: 0.26
